# Experimental data gathered from unrelated publications.
# Lines come from different studies, so protocols differ.
# Target: Serine/threonine-protein kinase mTOR (MTOR, Homo sapiens, UniProt P42345)
# Concentration: 1 µM
Compound,assay,remaining binding [%]
CCN1CCN(Cc2ccc(C(=O)Nc3ccc(C)c(Oc4ccc5c(c4)CC(=O)N5)c3)cc2C(F)(F)F)CC1,"binding, competition with immobilised ligand",100
O=C(c1ccc(Nc2ncc(Cl)c(-c3cc4ccccc4s3)n2)cc1)N1CCC(N2CCCC2)CC1,"binding, competition with immobilised ligand",80
CNC(=O)Nc1ccc2c(c1)CC[C@@]21OC(=O)N(CC(=O)N(Cc2ccc(F)cc2)[C@@H](C)C(F)(F)F)C1=O,"cell-free assay, competition with immobilised ligand",92
C[C@H]1CCN(c2nccc(-c3cnn4ncccc34)n2)C1,binding,100
CN(C)C(=O)Cn1cc(-c2nc(C3(c4ccc(-c5cnc(N)nc5)cc4)CC3)no2)cn1,"cell-free assay, competition with immobilised ligand",91
CC1CCCN1c1nccc(-c2cnn3ncccc23)n1 (centres unmarked),binding,95
CCC(=O)N[C@H]1CC[C@@H](C(=O)N(C)c2ccc(-c3nc4ccccc4o3)cc2)C1,"cell-free assay, competition with immobilised ligand",92
COc1ccnn2ncc(-c3ccnc(N(C)C)n3)c12,binding,95
O=C(NCCCN1CCOCC1)c1ccc(Nc2ncc(Cl)c(-c3ccc(Cl)s3)n2)cc1,"binding, competition with immobilised ligand",94
CN(C)CC#Cc1ccc(OCCCc2sc(N3CCc4cccc(C(=O)Nc5nc6ccccc6s5)c4C3)nc2C(=O)O)c(F)c1,"cell-free assay, competition with immobilised ligand",100
CN(C)c1nccc(-c2cnn3ncccc23)n1,binding,100
COc1cnc(Nc2cccc(S(N)(=O)=O)c2)nc1N1CCN(c2ccccc2)C(=O)C1,"binding, competition with immobilised ligand",87
O=C(c1ccc(Nc2nccc(-c3cc4ccccc4s3)n2)cc1)N1CCC(N2CCCC2)CC1,"binding, competition with immobilised ligand",100
c1ccc(N2CCN(Cc3nc4ccccc4[nH]3)CC2)nc1,"cell-free assay, competition with immobilised ligand",100
O=C(Nc1c[nH]nc1C(=O)NC1CCNCC1)c1cc(F)cc(F)c1,"binding, competition with immobilised ligand",100
Nc1ncc2c(n1)-c1c([nH]c3ccc(C#CC4CC4)cc13)CCCC2,"binding, competition with immobilised ligand",100
CN(CCCC(F)(F)F)c1nccc(-c2cnn3ncccc23)n1,binding,95
O=C(O)[C@H]1[C@H](Cn2nnc3ccccc3c2=O)CC[C@@H]1C(=O)c1ccc(OCCC2CCOCC2)cc1,"cell-free assay, competition with immobilised ligand",100
COc1cnc(Nc2cccc(S(N)(=O)=O)c2)nc1N1CCN(c2ccccc2)CC1,"binding, competition with immobilised ligand",93
CN(C)c1nccc(-c2cnc3ncccn23)n1,binding,79
